Experimental data from different studies.
Compare with care: the assays were run in different laboratories.
LCK: Tyrosine-protein kinase Lck (LCK, Homo sapiens, UniProt P06239)

Compound	target	read-out	action	technique	concentration	quantity	result
FC(F)(F)Oc1cccc(-c2cnc3ccc(-c4ccncc4)nn23)c1	LCK	enzyme activity	inhibitor	radiometric	5 µM	activity vs control	25%
CSc1nc(C)c(-c2ccnc(Nc3ccc(N4CCOCC4)cc3)c2)[nH]1	LCK	enzyme activity	inhibitor		10 µM	inhibition	15.8%
CN(C)C1CCN(CC#Cc2nn(C3CCCC3)c3nc(NCc4ccccc4)ncc23)C1 (stereo not shown)	LCK	enzyme activity	inhibitor	FRET	0.1 µM	inhibition	17%
CCCS(=O)(=O)Nc1ccc(F)c(C(=O)c2c[nH]c3ncc(-c4ccc(Cl)cc4)cc23)c1F	LCK	enzyme activity	inhibitor		1 µM	inhibition	< 10%
CC1CCCN1c1nccc(-c2cnn3ncccc23)n1 (stereo not shown)	LCK	cell-free assay			1 µM	remaining signal	100%
C=CC(=O)Nc1cc(Nc2nccc(Nc3cc(Cl)c(F)cc3C(C)(C)O)n2)c(OC)cc1N1CC[C@@H](N(C)C)C1	LCK	enzyme activity	inhibitor		1 µM	inhibition	37%
CN(C)CC#Cc1ccc(OCCCc2sc(N3CCc4cccc(C(=O)Nc5nc6ccccc6s5)c4C3)nc2C(=O)O)c(F)c1	LCK	cell-free assay		competition with immobilised ligand	1 µM	remaining binding	100%
c1cc(-c2cnn3cc(-c4ccc(OCCN5CCCCC5)cc4)cnc23)ccn1	LCK	enzyme activity	inhibitor		0.5 µM	activity vs control	51.8%
C[C@H](NC(=O)c1cnc2n1[C@](C)(Cc1ccc(C#N)cc1)C(=O)N2c1cc(Cl)c(F)c(Cl)c1)C(=O)NC1(c2ccccn2)CC1	LCK	cell-free assay		competition with immobilised ligand	1 µM	remaining binding	100%
CN(C)c1ncc(F)c(-c2cnn3ncccc23)n1	LCK	cell-free assay			1 µM	remaining signal	76%
CS(=O)(=O)N1CCCC(NC(=O)[C@H](CCC2CCCCC2)NC(=O)c2ccc(CNc3ncnc4c3nnn4-c3ccccc3)cc2)C1 (stereo partly shown)	LCK	cell-free assay		competition with immobilised ligand	0.1 µM	remaining binding	100%
COc1cc2ncnc(Nc3ccc(Oc4ccccc4)c(C)c3C)c2cc1OC	LCK	enzyme activity	inhibitor		1 µM	inhibition	83%
Cc1cc(NC(=O)c2cccc3cc(-c4cccc5[nH]nc(N)c45)ccc23)ccc1F	LCK	enzyme activity	inhibitor		0.1 µM	activity vs control	90%
CN(c1nccc(-c2cnn3ncccc23)n1)C1CC1	LCK	cell-free assay			1 µM	remaining signal	98%
Cc1ccc(C(=O)NCc2ccsc2)cc1C#Cc1cn(C(C)C)c2ncnc(N)c12	LCK	enzyme activity	inhibitor		1 µM	activity vs control	3%
C[C@@H]1CN(c2cc(-c3nn(C)c4ccc(OC5(C)CC5)cc34)ncn2)C[C@H](C)O1	LCK	cell-free assay		competition with immobilised ligand	1 µM	remaining binding	94%
CNC(=O)c1cc2c(Oc3ccc(NC(=O)C4(C(=O)Nc5ccc(F)cc5)CC4)cc3)ccnc2cc1OC	Tyrosine-protein kinase Lck, phosphorylated (LCK, Homo sapiens, UniProt P06239)	enzyme activity	inhibitor	radiometric	1 µM	inhibition	97%
COc1cc(-c2cn(C3CCc4c(F)cccc4N(CC(F)(F)F)C3=O)nn2)ccc1-n1cnc(C)c1 (stereo not shown)	LCK	cell-free assay		competition with immobilised ligand	1 µM	remaining binding	100%
c1nc2c(Nc3ccc4c(c3)OCCO4)nc(Nc3ccc4c(c3)OCCO4)nc2[nH]1	LCK	enzyme activity	inhibitor		10 µM	activity vs control	2.1%
Cc1cc(-n2nc(Cc3cc(F)cc(C(F)(F)F)c3)nc2C)ccc1C(N)=O	LCK	cell-free assay		competition with immobilised ligand	1 µM	remaining binding	100%
Cc1ccc(Nc2nccc(N(C)c3ccc4c(C)n(C)nc4c3)n2)cc1S(N)(=O)=O	LCK	enzyme activity	inhibitor		10 µM	inhibition	99%
CCS(=O)(=O)c1cc2cc(C[C@](O)(CC(C)(C)c3ccc(F)cc3C(N)=O)C(F)(F)F)[nH]c2cn1	LCK	cell-free assay		competition with immobilised ligand	1 µM	remaining binding	100%
CC(C)(C)n1nc(Cc2cccc3ccccc23)c2c(N)ncnc21	LCK	enzyme activity	inhibitor		0.5 µM	activity vs control	80.4%
O=C(O)c1cc(-c2ccc(C3CCNCC3)cc2)c2ccc(-c3ccc(C(F)(F)F)cc3)cc2c1	LCK	cell-free assay		competition with immobilised ligand	1 µM	remaining binding	100%
CNCc1ccc(-c2cc(-c3nc(-c4ccc(S(=O)(=O)C(C)C)cc4)cnc3N)on2)cc1	LCK	enzyme activity	inhibitor		2 µM	inhibition	64%
